Assay results published in ChEMBL document CHEMBL4382206, “Inhibition of adherence of the yeast Candida albicans to buccal epithelial cells by synthetic aromatic glycoconjugates” (Eur J Med Chem, 2018).
Active and inactive are the calls of the source. No cut-off for these calls is given here.

Key:
[1] = test system: Candida albicans; experiment: Growth inhibition of Candida albicans at 0.02 to 10 mg/ml; assay type: organism-based
[2] = test system: Candida albicans; experiment: Antimicrobial activity against Candida albicans assessed as inhibition of fungal adherence to BEC by measuring change in adhesion at 10 mg/ml treated with fungus for 90 mins followed by compound washout and cell line addition by crystal violet staining based microscopic analysis relative to control; assay type: functional; set-up: scale not given: the % may be the effect or the level left
In short: (§1)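 Stationary-phase C. albicans, grown overnight in YEPD at 30°C and 200 rpm, was washed and suspended in PBS at 1 x 10^8/mL. Yeast was preincubated 90 min with compound, washed twice, and mixed 50:1 with donor buccal cells (5 x 10^5/ml) at 30°C, 200 rpm, for 90 min. Samples were filtered through 30 µm pores, stained with crystal violet, and yeast counted on 200 BECs; n=3, mean ± SEM.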

[3] = Drug uptake in Candida albicans cell membrane by confocal microscopic analysis; assay type: ADME, cell-based
In short: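 For confocal imaging, C. albicans cells were co-incubated with the fluorescein-labelled galactoside, with untreated cells and FITC-treated cells as controls. Excitation was at 488 nm and emission was collected at 500–600 nm.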

[4] = test system: Candida albicans; experiment: Antimicrobial activity against Candida albicans assessed as inhibition of fungal adherence to BEC at 0.1 mg/ml incubated with fungal/BEC mixture for 90 mins by crystal violet staining based microscopic analysis relative to PBS treated control; assay type: functional; conditions: 1.5 h
[5] = test system: Candida albicans; experiment: Antimicrobial activity against Candida albicans assessed as inhibition of fungal adherence to BEC at 0.1 mg/ml treated with fungus for 90 mins followed by compound washout and cell line addition by crystal violet staining based microscopic analysis; assay type: functional, organism-based; in short: as §1
[6] = test system: Candida albicans; experiment: Antimicrobial activity against Candida albicans assessed as inhibition of fungal adherence to BEC at 0.1 mg/ml incubated with fungal/BEC mixture for 90 mins by crystal violet staining based microscopic analysis relative to untreated control; assay type: functional; conditions: 1.5 h
[7] = test system: Candida albicans; experiment: Antimicrobial activity against Candida albicans assessed as inhibition of fungal adherence to BEC by measuring adhesion at 0.1 mg/ml after 90 mins by crystal violet staining based microscopic analysis relative to control; assay type: functional; conditions: 1.5 h
In short: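 Competition format: yeast (1 x 10^8/mL PBS) and exfoliated human buccal cells (50:1 ratio) were co-incubated with compound for 90 min at 30°C, 200 rpm. BECs were trapped on a 30 µm polycarbonate membrane, washed twice with PBS, heat-fixed and crystal violet-stained. Adherent yeast were counted microscopically on 200 random BECs; three independent occasions, mean ± SEM.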

With CCC(=O)Nc1cc(C(=O)NCc2cn([C@H]3O[C@@H](C)[C@@H](O)[C@@H](O)[C@@H]3O)nn2)cc(C(=O)NCc2cn([C@H]3O[C@@H](C)[C@@H](O)[C@@H](O)[C@@H]3O)nn2)c1 as the compound, how does the “growth inhibition (GI)” value [1] read?
Its value is “Non-Toxic”.

And the Activity [2]?
Its Activity is -8%.

For CCC(=O)Nc1cc(C(=O)NCc2cn(CCO[C@@H]3O[C@H](CO)[C@H](O)[C@H](O)[C@H]3O)nn2)cc(C(=O)NCc2cn(CCO[C@@H]3O[C@H](CO)[C@H](O)[C@H](O)[C@H]3O)nn2)c1, which “growth inhibition (GI)” value [1] is on record?
The value was “Non-Toxic”.

What about the Activity [2] of the same compound?
Its Activity is -35%.

Which Activity [2] does the source give for CCC(=O)Nc1cc(C(=O)NCc2cn([C@H]3O[C@H](CO)[C@@H](O)[C@H](O)[C@H]3NC(C)=O)nn2)cc(C(=O)NCc2cn([C@H]3O[C@H](CO)[C@@H](O)[C@H](O)[C@H]3NC(C)=O)nn2)c1 here?
Its Activity is -45%.

What does the source list for O=C(NCc1cn(CCO[C@@H]2O[C@H](CO)[C@H](O)[C@H](O)[C@H]2O)nn1)c1cc(C(=O)NCc2cn(CCO[C@@H]3O[C@H](CO)[C@H](O)[C@H](O)[C@H]3O)nn2)cc(C(=O)NCc2cn(CCO[C@@H]3O[C@H](CO)[C@H](O)[C@H](O)[C@H]3O)nn2)c1?
growth inhibition (GI) [1]: Non-Toxic; Activity [2]: -42%

Which Activity [2] does the source give for CCC(=O)Nc1cccc(C(=O)NCc2cn(CCO[C@@H]3O[C@H](CO)[C@H](O)[C@H](O)[C@H]3O)nn2)c1 here?
Its Activity is -7.5%.

For CCC(=O)Nc1cc(C(=O)NCc2cn([C@H]3O[C@H](CO)[C@@H](O)[C@H](O)[C@@H]3O)nn2)cc(C(=O)NCc2cn([C@H]3O[C@H](CO)[C@@H](O)[C@H](O)[C@@H]3O)nn2)c1, which Activity [2] is on record?
The Activity was 3%.

With O=C(NCc1cn([C@@H]2O[C@H](CO)[C@H](O)[C@H](O)[C@H]2O)nn1)c1cc(NC(=S)Nc2ccc3c(c2)C(=O)OC32c3ccc(O)cc3Oc3cc(O)ccc32)cc(C(=O)NCc2cn([C@@H]3O[C@H](CO)[C@H](O)[C@H](O)[C@H]3O)nn2)c1 as the compound, how does the Drug uptake [3] read?
Its Drug uptake is “Active”.

Which “growth inhibition (GI)” value [1] does the source give for O=C(NCc1cn([C@@H]2O[C@H](CO)[C@H](O)[C@H](O)[C@H]2O)nn1)c1cc(C(=O)NCc2cn([C@@H]3O[C@H](CO)[C@H](O)[C@H](O)[C@H]3O)nn2)cc(C(=O)NCc2cn([C@@H]3O[C@H](CO)[C@H](O)[C@H](O)[C@H]3O)nn2)c1 here?
The value was “Non-Toxic”.

What about the Activity [2] of the same compound?
Its Activity is -45%.

With C[C@@H]1O[C@H](n2cc(CNC(=O)c3cc(C(=O)NCc4cn([C@H]5O[C@@H](C)[C@@H](O)[C@@H](O)[C@@H]5O)nn4)cc(C(=O)NCc4cn([C@H]5O[C@@H](C)[C@@H](O)[C@@H](O)[C@@H]5O)nn4)c3)nn2)[C@@H](O)[C@H](O)[C@@H]1O as the compound, how does the “growth inhibition (GI)” value [1] read?
Its value is “Non-Toxic”.

And the Activity [2]?
Its Activity is -30%.

With CCC(=O)Nc1cc(C(=O)NCc2cn([C@@H]3O[C@H](CO)[C@H](O[C@@H]4O[C@H](CO)[C@H](O)[C@H](O)[C@H]4O)[C@H](O)[C@H]3O)nn2)cc(C(=O)NCc2cn([C@@H]3O[C@H](CO)[C@H](O[C@@H]4O[C@H](CO)[C@H](O)[C@H](O)[C@H]4O)[C@H](O)[C@H]3O)nn2)c1 as the compound, how does the Activity [2] read?
The Activity was 6.5%.

With CCC(=O)Nc1cc(C(=O)NCc2cn([C@@H]3O[C@H](CO)[C@H](O)[C@H](O)[C@H]3O)nn2)cc(C(=O)NCc2cn([C@@H]3O[C@H](CO)[C@H](O)[C@H](O)[C@H]3O)nn2)c1 as the compound, how does the inhibition at 100 µg/mL [4] read?
The inhibition at 100 µg/mL was 31%.

And the inhibition [5]?
Its inhibition is “Active”.

What about the “growth inhibition (GI)” value [1] of the same compound?
Its value is “Non-Toxic”.

And the inhibition at 100 µg/mL [6]?
Its inhibition at 100 µg/mL is 56%.

And the Activity [2]?
Its Activity is -80%.

What about the inhibition at 100 µg/mL [7] of the same compound?
The inhibition at 100 µg/mL was 65%.

Which Activity [2] does the source give for CCC(=O)Nc1cccc(C(=O)NCc2cn([C@@H]3O[C@H](CO)[C@H](O)[C@H](O)[C@H]3O)nn2)c1 here?
Its Activity is -14.5%.

Which Activity [2] does the source give for CCC(=O)Nc1cc(C(=O)N[C@@H]2O[C@H](CO)[C@H](O)[C@H](O)[C@H]2O)cc(C(=O)N[C@@H]2O[C@H](CO)[C@H](O)[C@H](O)[C@H]2O)c1 here?
Its Activity is -26%.

For CC[C@H](C)C[C@H](C)CCCCCCCCC(=O)N[C@H]1C[C@@H](O)[C@@H](NCCN)NC(=O)[C@@H]2[C@@H](O)CCN2C(=O)[C@H]([C@H](O)CCN)NC(=O)[C@H]([C@H](O)[C@@H](O)c2ccc(O)cc2)NC(=O)[C@@H]2C[C@@H](O)CN2C(=O)[C@H]([C@@H](C)O)NC1=O [CASPOFUNGIN], which “growth inhibition (GI)” value [1] is on record?
The value was “Non-Toxic”.

For CCC(=O)Nc1cc(C(=O)NCc2cn([C@@H]3O[C@H](CO)[C@H](O)[C@H](O)[C@H]3O)nn2)cc(C(=O)NCc2cn([C@@H]3O[C@H](CO)[C@@H](O)[C@H](O)[C@@H]3O)nn2)c1, which Activity [2] is on record?
The Activity was -24%.

With CCC(=O)Nc1cccc(C(=O)NCc2cn([C@H]3O[C@@H](C)[C@@H](O)[C@@H](O)[C@@H]3O)nn2)c1 as the compound, how does the Activity [2] read?
Its Activity is -2%.
